{"source": "ChEMBL document CHEMBL4513216", "about": "“Probing the Open Global Health Chemical Diversity Library for Multistage-Active Starting Points for Next-Generation Antimalarials” (ACS Infect Dis, 2020)"}
{"test": "Toxicity liver stage against HepG2, at 10uM", "assay_type": "cell-based", "design": "test concentration 10 uM, cell line HepG2-A16-CD81EGFP", "conditions": "human, HepG2-A16-CD81EGFP cells; read-out: INHIBITION", "in_short": "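Uninfected HepG2-A16-CD81EGFP cells, 3 × 10^3 per well, 1536-well, plated on prespotted compound at 10 μM final, parasite-free screening media added to match infected plates; puromycin 10 μM positive, DMSO 0.5% negative; run in parallel with 48 h PbLuc assay at 37 °C, 5% CO2; viability by CellTiter-Glo luminescence, normalized to controls.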", "units": {"cytotoxicity at 10 µM": "%"}}
{"molecule": "COc1ccc(-c2noc(C(N)CCSC)n2)cc1", "note": "(stereo not given)", "cytotoxicity at 10 µM": -7.27}
{"molecule": "O=S(=O)(c1c(F)cccc1F)N1CCC(Cn2cccn2)CC1", "cytotoxicity at 10 µM": -11.9}
{"molecule": "CC(=O)N1CCC2(CC1)CNc1ccc(F)cc12", "cytotoxicity at 10 µM": 1.63}
{"molecule": "O=C(c1cc(-c2ccn(CC3CC3)n2)n2ccccc12)N1CCOCC1", "cytotoxicity at 10 µM": 9.76}
{"molecule": "CCN(CC)[C@@H]1CN(Cc2cnn(C)c2)[C@@H]2COC[C@H]12", "cytotoxicity at 10 µM": 8.61}
{"molecule": "O=C(C1CC=CC1)N1CC[C@H]2[C@@H]1CCC(=O)N2c1ccccc1", "cytotoxicity at 10 µM": 8.88}
{"molecule": "O=C(CC1CCCC1)NCCn1ccc(-c2ccncc2)n1", "cytotoxicity at 10 µM": 5.97}
{"molecule": "COC(=O)CNC(=O)CCc1cc(Cl)cs1", "cytotoxicity at 10 µM": -5.31}
{"molecule": "N#Cc1ccc(SCCC(=O)O)cc1", "cytotoxicity at 10 µM": -2.85}
{"molecule": "Cc1c(COC(C)C)cccc1NC(=O)N1CCC(N2CCCC2)C1", "note": "(stereo not given)", "cytotoxicity at 10 µM": -5.56}
{"molecule": "Cc1ccccc1CC(C)(C)NC(=O)c1cccc(OCC(N)=O)c1", "cytotoxicity at 10 µM": 2.93}
{"molecule": "O=C(Cc1cccs1)NS(=O)(=O)c1cccc2cnccc12", "cytotoxicity at 10 µM": -14.6}
{"molecule": "O=C(c1sccc1C1CC1)N1CCN(c2nccs2)CC1", "cytotoxicity at 10 µM": 1.41}
{"molecule": "CC(=O)c1c(F)cccc1NC1CCN(C(=O)C2CCCCC2)CC1", "cytotoxicity at 10 µM": 20.7}
{"molecule": "CCS(=O)(=O)CC(=O)NC1CCc2nccn2C1", "note": "(stereo not given)", "cytotoxicity at 10 µM": 17.1}
{"molecule": "COCCS(=O)(=O)N1CCN(c2cccc(O)c2)CC1", "cytotoxicity at 10 µM": 5.33}
{"molecule": "Cc1c(C(=O)NCCC(C)C)nnn1-c1cccc2c1CCN(C)C2", "cytotoxicity at 10 µM": 1.31}
{"molecule": "CCC(C)(C)NC(=O)c1nnn(-c2cccc3c2CCN(C)C3)c1C", "cytotoxicity at 10 µM": -0.663}
{"molecule": "O=C(CCN1CCC(C(=O)c2cc(F)ccc2F)CC1)NC1CCCC1", "cytotoxicity at 10 µM": 4.76}
{"molecule": "CC(C)S(=O)(=O)NC(=O)c1cc(-c2cccc(Cl)c2)no1", "cytotoxicity at 10 µM": 10}
{"molecule": "Cc1nn(C)c(N2CCOCC2)c1CNC(C)c1ccccn1", "note": "(stereo not given)", "cytotoxicity at 10 µM": -10.7}
{"molecule": "Cc1cc(F)ccc1-n1cc(O)c(C(=O)NCC[S+](C)[O-])n1", "note": "(stereo not given)", "cytotoxicity at 10 µM": 9.38}
{"molecule": "Cc1nnc2n1CCN(C(=O)CN1C(=O)C(C)Oc3ccccc31)C2", "note": "(stereo not given)", "cytotoxicity at 10 µM": -0.905}
{"molecule": "COc1cc2c(c(OC)c1OC)CCN(CCn1nc(C)cc1C)CC2", "cytotoxicity at 10 µM": 12.9}
{"molecule": "Cc1ccc(S(=O)(=O)NC(=O)CCOCc2ccccc2)s1", "cytotoxicity at 10 µM": -11.2}
{"molecule": "Cc1cnn(CC(=O)NC2CCCc3cc(OC(F)F)ccc32)c1", "note": "(stereo not given)", "cytotoxicity at 10 µM": -0.653}
{"molecule": "CNS(=O)(=O)c1ccc(CNC(=O)N(C)CC(O)COC)cc1", "note": "(stereo not given)", "cytotoxicity at 10 µM": -1.22}
{"molecule": "CCN(C)C(C(=O)Nc1ccc2c(c1)CCC(=O)N2)c1ccccc1", "note": "(stereo not given)", "cytotoxicity at 10 µM": -1.45}
{"molecule": "COCC(C)N(C)C(=O)NC1CCN(S(C)(=O)=O)CC1", "note": "(stereo not given)", "cytotoxicity at 10 µM": 5.36}
{"molecule": "CN1CC2(CCN(C(=O)Cn3ncc4ccccc4c3=O)CC2)OC1=O", "cytotoxicity at 10 µM": -2.96}
{"molecule": "Cc1cc(C)n(CCC(=O)N2CCCCC2c2nccs2)n1", "note": "(stereo not given)", "cytotoxicity at 10 µM": 10.3}
{"molecule": "Cc1nn(C)c2ncnc(N(C)CC3CCN(CC(C)C)C3)c12", "note": "(stereo not given)", "cytotoxicity at 10 µM": -5.79}
{"molecule": "COCC[C@]1(O)CCN(C2CCN(C(=O)C3CCC3)CC2)C[C@H]1C", "cytotoxicity at 10 µM": 0.866}
{"molecule": "CC(C)c1nnc2n1CCN(CC(=O)Nc1sccc1C#N)C2", "cytotoxicity at 10 µM": -2.6}
{"molecule": "COc1ccccc1OCCN1CCC(N2CCNC2=O)CC1", "cytotoxicity at 10 µM": -3.19}
{"molecule": "N#Cc1cn(C2CC2)c(=O)n(CC(O)c2ccccc2F)c1=O", "note": "(stereo not given)", "cytotoxicity at 10 µM": 3.97}
{"molecule": "Cc1cnn(CC2CN(CC(=O)Nc3sccc3C#N)CCO2)c1", "note": "(stereo not given)", "cytotoxicity at 10 µM": -0.935}
{"molecule": "COCc1ccccc1C(=O)N1CCCC(n2nc(C)cc2C)C1", "note": "(stereo not given)", "cytotoxicity at 10 µM": -10.5}
{"molecule": "Cc1nn(C)c(Cl)c1C(=O)NCC(c1ccsc1)N(C)C", "note": "(stereo not given)", "cytotoxicity at 10 µM": -10}
{"molecule": "Cc1ccc(CNC(=O)NCc2csc(C)n2)cn1", "cytotoxicity at 10 µM": -8.24}
{"molecule": "CN(C)c1ccc(C(=O)N2CCN(C(=O)N3CCCCC3)CC2)nn1", "cytotoxicity at 10 µM": -9.14}
{"molecule": "CN(Cc1nc2c(cnn2C)c(=O)[nH]1)Cc1ccc(F)cc1F", "cytotoxicity at 10 µM": -1.29}
{"molecule": "CO[C@@H]1CCN(S(=O)(=O)N(C)C)[C@@H]2CN(Cc3cccnc3)C[C@@H]21", "cytotoxicity at 10 µM": -1.91}
{"molecule": "O=C(NC[C@H]1OC[C@@H]2CCN(C3CCOCC3)C[C@@H]21)c1ccncc1", "cytotoxicity at 10 µM": 4.98}
{"molecule": "CCn1cc2c(n1)C(COC)CN(c1ccc(C)nn1)C2", "note": "(stereo not given)", "cytotoxicity at 10 µM": 11.6}
